Compound activity from PubChem BioAssay.
Biofilm kill mix = mixture kills Candida albicans biofilm cells; C. albicans biofilm persisters + clotrimazole, fluorescence viability; primary screen in compound mixtures of four per well; inhibition, % at 7.6 µM; hit rate 0.02% among 120,000; AID 1242;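 active means inhibition above 30.3% in the primary screen of four-compound pools, then above 30% when the compound was retested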;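 further: compounds exposed to preformed 24 h biofilms for 48 h; 0% = untreated biofilm control and 100% = clotrimazole plus chlorhexidine kill blank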
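Test system: C. albicans CAF4-2 wild-type biofilms; buffer or medium: RPMI/MOPS medium, pH 7.0; schedule: 24 h biofilm formation, then 48 h compound exposure, 37 °C; detection: Alamar Blue fluorescence; measure: percent inhibition of biofilm viability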
Pf gamet viab = P. falciparum stage V gametocyte viability inhibition; hit rate 0.065% among 150,000; AID 743093; P. falciparum stage V gametocytes, ATP luminescence, 24 h; inhibition, % at 10.9 µM;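 active means inhibition above the mean plus 3 SD of compounds within the control limits, set per campaign, cut at about 38% in these data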;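 further: 0% = DMSO wells and 100% = medium only without gametocytes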
ROMK primary = human ROMK K+ channel modulation, primary screen; P48048; hit rate 2% among 130,000; B-score at 10 µM; Tet-inducible ROMK, thallium flux fluorescence; actives lie on both sides; AID 1918;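 active means signal ratio slope over the read window, or its plate-corrected B-score, at least 3 SD from the plate mean, either direction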;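 further: B-score of the F/F0 ratio slope over 7 to 12 s after thallium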
Target sequence (P48048 whole entry, looked up): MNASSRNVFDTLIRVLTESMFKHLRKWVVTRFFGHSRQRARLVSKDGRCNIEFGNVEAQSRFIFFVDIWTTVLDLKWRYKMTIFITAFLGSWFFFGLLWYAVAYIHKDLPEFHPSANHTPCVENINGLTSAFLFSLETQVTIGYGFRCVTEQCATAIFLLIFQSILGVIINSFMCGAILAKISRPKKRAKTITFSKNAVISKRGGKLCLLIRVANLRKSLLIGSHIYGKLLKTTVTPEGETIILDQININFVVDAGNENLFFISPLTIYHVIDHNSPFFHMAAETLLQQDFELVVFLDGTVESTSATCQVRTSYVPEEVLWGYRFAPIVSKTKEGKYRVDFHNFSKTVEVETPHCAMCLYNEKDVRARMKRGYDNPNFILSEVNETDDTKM
* = called active by the depositor; . = no result given. Many of the other results were omitted from the sample, so hits are more common in it than they were.

SMILES	Biofilm kill mix	Pf gamet viab	ROMK primary
N#CC(c1cccc(Cl)c1)c1ccc2c(C(F)(F)F)cc(C(F)(F)F)nc2n1 (centres undefined)	.	-5	3.2*
Cc1c(NC(=O)Nc2cc(F)c(F)cc2Cl)c(=O)n(-c2ccccc2)n1C	.	8	.
O=C(NCc1ccccn1)C1CCN(Cc2cnn(-c3ccccc3)c2-n2cccc2)CC1	.	2	-0.23
N#CCS(=O)(=O)c1ccccc1	.	-4	.
CCC(c1nnnn1C(C)(C)CC)N(CCCO)Cc1cc2cc(C)cc(C)c2[nH]c1=O (centres undefined)	.	-6	.
Cn1c(O)c(N=Nc2nc(-c3ccccc3)cs2)c2ccccc21	7	3	2.8*
Cc1cc(C)n(CCOc2ccc(Br)cc2)n1	.	-31	.
CSC(=S)N/N=C(\C)c1ccc(Br)cc1	25	15	3.1*
Cc1sc2nc(CN3CCCCC3)nc(N3CCN(C(=O)c4ccco4)CC3)c2c1C	17	31	1.6
COCC(=O)Nc1ccc(Br)cc1C	0	39*	.
CC1=NN(c2ccccc2)C(=O)/C1=C\c1c(C)[nH]n(-c2ccccc2)c1=O	.	1	-3.6*
S=c1[nH]c(-c2ccccc2)cs1	15	13	2.5*
CC1CCN(C(=O)c2ccc(CNc3c(N4CCCC4)c(=O)c3=O)cc2)CC1	7	11	-0.97
Cc1cc(C)c(OCCCNCc2ccccc2)c(Br)c1	.	0	.
Cc1ccc(-n2c(C)nn(Cc3ccc([N+](=O)[O-])cc3)c2=O)cc1	18	32	-0.3
COc1ccc(Br)cc1S(=O)(=O)n1nc(C)cc1C	.	17	.
COC(=O)C1CC(O)CN1C(=O)Nc1ccccc1 (centres undefined)	7	11	0.75
C/C(CCS(=O)(=O)c1ccccc1)=N/O	16	38*	0.79
Cc1nn(-c2ccccc2)c2nc(-c3ccncc3)cc(C(=O)NCc3ccco3)c12	.	56*	0.87
CC(CCc1ccccc1)NC(=O)CCC1CCCC1 (centres undefined)	.	10	.
CC(C)c1ccc(NC(=O)CSc2ncccc2C(=O)Oc2cccc([N+](=O)[O-])c2)cc1	28	-8	-1.2
O=C(O)c1ccc(N=c2oc3cc(O)ccc3cc2C(=O)NCc2ccccc2)cc1	-4	42*	-0.5
N#C/C(=N\Nc1ccc(Cl)cc1)C(=O)c1ccccc1	.	.	2.8*
CC(C)(C)c1ccc(-c2nc(O)c(CC(=O)O)s2)cc1	23	.	.
CC(CNC(=O)c1ccccc1Cl)NC(=O)c1ccccc1Cl (centres undefined)	.	3	.
SMILES	Biofilm kill mix	Pf gamet viab	ROMK primary
Cc1ccc(NC(=S)NCC2CCCO2)cc1C (centres undefined)	15	-8	-0.4
C/C(=N\NC(=O)c1cccc([N+](=O)[O-])c1)c1cccc(NC(=O)C2CC2)c1	19	-25	.
O=S(=O)(Cc1ccc(Cl)cc1)Nc1ccc2c(c1)OCO2	.	-34	-1.8*
CC(=O)Oc1ccc2c(c1)O/C(=C\c1ccncc1)C2=O	13	.	.
CCc1ccc(OCC(=O)NC(NC(=S)Nc2ccc(Cl)cc2)C(Cl)(Cl)Cl)cc1 (centres undefined)	11	10	-0.25
CC1(C)CC(=O)C=C(CN2C(=O)c3ccccc3C2=O)C1=O	.	-21	.
COc1ccc(C2CC(c3ccccc3)=NN2C(=O)COC(=O)c2cc(S(=O)(=O)N3CCOCC3)ccc2F)cc1 (centres undefined)	1	12	-0.58
CC(C)C(=O)Nc1ccc(Oc2ccc3c(c2)C(=O)NC3=O)cc1	.	5	.
Cc1ccc(NC(=O)C(=O)Nc2ccc(C)cn2)nc1	14	-2	0.98
CCCCNC(=O)C(C#N)c1nc2ccccc2nc1N1CCN(Cc2ccc3c(c2)OCO3)CC1 (centres undefined)	.	.	-0.021
CC1=C(C)/C(=N\OS(=O)(=O)c2ccccc2)C=CC1=O	.	.	-4.3*
COc1cc(CNC(C)(C)CO)cc(Br)c1OCc1ccc(Cl)cc1Cl	7	.	-1.4
COC(=O)[C@@]1(Cc2ccc(F)cc2)[C@H]2c3cc(C(=O)N(C)C)n(Cc4ccccc4)c3C[C@H]2CN1C(=O)c1ccccc1	14	.	-2.2
COc1cc(C(O)c2nc3ccccc3n2C(C)C)cc(OC)c1OC (centres undefined)	.	18	.
Cc1cccc(C(=O)O)c1NC(=O)Cc1cccc2ccccc12	.	-12	.
O=c1oc2ccccc2n1Cn1c(=O)oc2ccccc21	.	.	2.1
CN=C1CC(SC)=C1c1ccc(C)cc1	1	-20	-2.9*
Cc1ccc(NC(=O)c2ccc(=O)[nH]c2)cc1S(=O)(=O)N1CCCCC1	13	-1	.
CN(C)c1ccc(/C=N/NC(=O)c2ccc3nc[nH]c3c2)cc1	4	19	0.55
COCc1[nH]nc2c1C(c1sccc1C)C(C#N)=C(N)O2 (centres undefined)	.	.	-3.5*
CCN(CC)c1ccc(C(=O)NC(=S)N2CCN(Cc3ccc4c(c3)OCO4)CC2)cc1	21	-7	-3.3*
Cc1ccccc1Cc1c(C)nc2c(C(=O)N3CCN(Cc4ccc5c(c4)OCO5)CC3)cnn2c1C	.	11	-5.3*
CCN(CC)CCNC(=O)c1ccc(-n2c(C)cc3c2CCCC3=O)cc1	12	-4	0.094
COC(=O)C1=NN(C(=O)c2cccc(Cl)c2)C(O)(C(C)(C)C)C1 (centres undefined)	5	5	2.6*
N#CCC(=O)Nc1ccc(C(=O)OCC(=O)Nc2ccccc2Sc2ccccc2)cc1	14	40*	0.27
SMILES	Biofilm kill mix	Pf gamet viab	ROMK primary
Cc1cccc(N2CCN(C(=O)Cc3ccc(-n4c(=O)[nH]c5ccsc5c4=O)cc3)CC2)c1C	23	-21	-1.2
Cc1ccc2cc(C(c3nnnn3C(C)(C)C)N3CCCCCC3)c(=O)[nH]c2c1 (centres undefined)	.	.	0.46
O=C(O)CCC(=O)N1N=C(c2ccccc2)CC1c1ccc2c(c1)OCO2 (centres undefined)	.	6	.
NS(=O)(=O)c1ccc(Oc2ccc(S(N)(=O)=O)cc2)cc1	20	4	0.44
CC(CCc1ccccc1)NC(=O)c1ccco1 (centres undefined)	5	.	0.13
C[C@]12CCC(=O)C=C1CC[C@@H]1[C@@H]2CC[C@@]2(C)[C@H]1CC[C@]2(O)C(=O)CO	-7	.	.
CN1C[C@@H]2[C@@H]3C(=O)N(C)C(=O)[C@@H]3[C@](Cc3ccccc3)(C1=O)N2C(=O)c1ccc(Cl)cc1	.	-52	.
COc1ccc(C(=O)/C(C#N)=N/Nc2ccc([N+](=O)[O-])cc2)cc1	-12	-1	6*
COC(=O)c1ccc(Nc2nc(C)nc3c2nnn3Cc2ccccc2)cc1	.	22	.
O=S(=O)(c1ccc(S(=O)(=O)N(Cc2cccs2)CC2CCCO2)cc1)N1CCCCC1 (centres undefined)	.	-8	-0.92
O=C(OCn1ncc(Br)c(Br)c1=O)c1c(F)cccc1F	.	.	-4.2*
Cc1cc(C(F)(F)F)n(-c2nc(C(=O)NN)cs2)n1	21	.	-0.099
CSC1=NC2(CC(c3ccccc3)Oc3cc(O)ccc32)CC(C)(C)N1 (centres undefined)	9	11	-4*
Cc1cccnc1Oc1ncccc1N	.	-15	.
O=[N+]([O-])c1ccc(N/N=C/c2cn(Cc3ccc(F)cc3)c3ccccc23)nc1	4	.	.
Cc1noc(NS(=O)(=O)c2ccc(N/C=C\C(=O)c3ccccc3)cc2)c1C	5	.	.
COc1ccc(C(=NNc2ccccc2C(=O)O)c2ccc(OC)cc2)cc1	14	53*	0.67
Cc1cc2c(cc1C)N[C@]1(C[C@H]3CCCC(=O)N4CC[C@@H](C1)[C@@H]34)C(=NC(C)(C)CC(C)(C)C)N2	.	6	.
CC(C)(C)C(=O)NC(=S)NNC(=O)c1ccc(-c2ccccc2)cc1	18	.	6.1*
CCOc1ccc(NC(=O)C2CC(=O)OC2c2ccccc2)cc1 (centres undefined)	15	7	-1.3
